These compounds were tested against T1, OR1G1 (Homo sapiens) (UniProt P47890). Conditions: stereoisomer not certain.
T1 sequence (whole entry): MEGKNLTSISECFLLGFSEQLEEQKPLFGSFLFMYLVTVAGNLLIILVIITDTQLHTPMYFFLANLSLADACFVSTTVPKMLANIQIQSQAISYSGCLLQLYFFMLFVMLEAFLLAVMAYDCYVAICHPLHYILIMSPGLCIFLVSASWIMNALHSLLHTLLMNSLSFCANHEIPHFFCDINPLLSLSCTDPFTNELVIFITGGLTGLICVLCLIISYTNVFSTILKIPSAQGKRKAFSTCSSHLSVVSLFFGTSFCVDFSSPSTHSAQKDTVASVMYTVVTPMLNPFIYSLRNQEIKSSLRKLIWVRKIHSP
Procedure, shortened: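 Each entry records the cell line, G-protein, co-transfected protein and tags used. Methods varied with the source, often transient luciferase assays in mammalian cell lines. A receptor–molecule pair is called responsive (active) if the original authors judged its signal statistically different from baseline and non-responsive (inactive) otherwise.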
With `CC(=O)C=CC1=C(C)CCCC1(C)C` the “odorant receptor agonist call” value was “inactive”.
In the case of `CCCCCCCCCO`, the “odorant receptor agonist call” value is reported as “active”.
In the case of `Cc1cnccn1`, the “odorant receptor agonist call” value is reported as “active”.
For `CCCCCCCCCCO`, the “odorant receptor agonist call” value was “active”.
With `CC(C)CCCC(C)(C)O` the “odorant receptor agonist call” value was “inactive”.
`CCCCC(CC)CO` (centres undefined) was tested, and the “odorant receptor agonist call” value was “active”.
`Cc1occc(=O)c1O` was tested, and the “odorant receptor agonist call” value was “active”.
With `O=C(O)C=Cc1ccccc1` the “odorant receptor agonist call” value was “inactive”.
With `CCCCCCCCC(OC(C)=O)OC(C)=O` the “odorant receptor agonist call” value was “active”.
For `CCC(=O)C=CC1C(C)=CCCC1(C)C` (centres undefined), the “odorant receptor agonist call” value was “inactive”.
With `CCCCCCCCC(=O)OCC` the “odorant receptor agonist call” value was “active”.
With `CC12CCC(CC1=O)C2(C)C` (centres undefined) the “odorant receptor agonist call” value was “active”.
`CCCCCCCCCC(=O)[O-].[H+]` was tested, and the “odorant receptor agonist call” value was “active”.
For `CCCCCC(=O)CC`, the “odorant receptor agonist call” value was “inactive”.
With `CC=Cc1ccc(OC)cc1` the “odorant receptor agonist call” value was “active”.
In the case of `Cc1ccc(C(C)C)cc1O`, the “odorant receptor agonist call” value is reported as “inactive”.
In the case of `CCCCCCC(=O)OCC`, the “odorant receptor agonist call” value is reported as “inactive”.
With `CCCCCCCC(=O)OCC` the “odorant receptor agonist call” value was “active”.
`CC1=CCC2CC1C2(C)C` (centres undefined) was tested, and the “odorant receptor agonist call” value was “inactive”.
With `CCCCC(O)CCC` (centres undefined) the “odorant receptor agonist call” value was “active”.
For `COc1nccnc1CC(C)C`, the “odorant receptor agonist call” value was “inactive”.
In the case of `CCCC(=O)SC`, the “odorant receptor agonist call” value is reported as “active”.
In the case of `CCCCCCC(=O)OC`, the “odorant receptor agonist call” value is reported as “inactive”.
In the case of `CC(CC=O)c1ccc(C(C)(C)C)cc1` (centres undefined), the “odorant receptor agonist call” value is reported as “inactive”.
For `COc1ccccc1`, the “odorant receptor agonist call” value was “inactive”.
In the case of `CC(=O)CCC=C(C)C`, the “odorant receptor agonist call” value is reported as “inactive”.
`C=C(C)C1CC=C(C)CC1` (centres undefined) was tested, and the “odorant receptor agonist call” value was “active”.
`CCCCCC1COCCC1OC(C)=O` (centres undefined) was tested, and the “odorant receptor agonist call” value was “inactive”.
`CCCCCCCCCC(=O)OC` was tested, and the “odorant receptor agonist call” value was “active”.
In the case of `CCCCCC(O)CC` (centres undefined), the “odorant receptor agonist call” value is reported as “active”.
With `CC1CCC(C(C)C)C(=O)C1` (centres undefined) the “odorant receptor agonist call” value was “inactive”.
In the case of `CCCCCCCC(C)=O`, the “odorant receptor agonist call” value is reported as “active”.
`c1ccc2[nH]ccc2c1` was tested, and the “odorant receptor agonist call” value was “inactive”.
`CC(C)=CCCC(C)CC=O` (centres undefined) was tested, and the “odorant receptor agonist call” value was “active”.
